These results are taken from ChEMBL document CHEMBL5053496, “Antibacterial sulfonimidamide-based oligopeptides as type I signal peptidase inhibitors: Synthesis and biological evaluation” (Eur J Med Chem, 2021).

Data set [1] has as its system Escherichia coli. The data set can be described thus: Antibacterial activity against Escherichia coli D22 mutant assessed as inhibition of bacterial growth measured after 16 to 20 hrs. The data set is classed as functional. The following applies: time 16-20 hrs. In short, it runs like this:
(§1)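 MIC read visually as the lowest concentration giving complete growth inhibition to the unaided eye, with medium-only wells as the control.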

Another data set deals with Acinetobacter baumannii. The data set can be described thus: Antibacterial activity against Acinetobacter baumanii ATCC 19606 assessed as inhibition of bacterial growth measured after 16 to 20 hrs. The data set is classed as functional. The following applies: ATCC 19606 = CIP 70.34 = JCM 6841, time 16-20 hrs. In short, it runs like this: (§2)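 Read visually as complete growth inhibition by the unaided eye, with medium-only wells as control.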

The test system of a further data set is Staphylococcus aureus. The data set can be described thus: Antibacterial activity against staphylococcus aureus ATCC 29213 assessed as inhibition of bacterial growth measured after 16 to 20 hrs. In kind it is functional. The following applies: time 16-20 hrs. In short, it runs like this:
as §2

For another data set, the system named is Klebsiella pneumoniae. Nature of the data set: Antibacterial activity against wild type Klebsiella pneumoniae ATCC 13883 assessed as inhibition of bacterial growth measured after 16 to 20 hrs.
For data set [2], the system named is Pseudomonas aeruginosa. The data set can be described thus: Antibacterial activity against efflux pump deficient Pseudomonas aeruginosa PAO750 assessed as inhibition of bacterial growth measured after 16 to 20 hrs. The data set is classed as functional. As to conditions: time 16-20 hrs. In short, it runs like this:
as §2

The test system of a further data set is HepG2. Nature of the data set: Cytotoxicity against human HepG2 cells assessed as reduction in cell viability measured after 72 hrs by fluorometric assay. As to conditions: HepG2, 72 h. In kind it is cell-based. In short, it runs like this:
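HepG2 cells grown with L-glutamine 2 mM, passaged twice weekly, used up to 20 passages. Seeded at 1000 cells/well in 384-well plates, exposed 72 h. Fluorescence read-out; survival index (%) = test-well fluorescence as percent of control cultures, blanks subtracted. Assay accepted if control signal-to-noise >10, CV <30%, bortezomib positive control SI <5%.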

Data set [3] is described as follows: Hemolytic activity against human RBC assessed as hemolysis measured after 45 mins. In kind it is ADME, tissue-based, Erythrocyte. The following applies: red blood cells (RBC), read-out: Activity. In short, it runs like this:
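Human RBCs from heparinized blood, washed three times in Tyrode buffer pH 7.4. Final 100 µM compound, 1% DMSO, 50% RBC; 37 °C, 45 min, shaking 250 rpm. Cells spun off, supernatant hemoglobin read at 540 nm. Percent hemolysis relative to 2% Triton X-100 full lysis and buffer-only negative control.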

Data set [4] can be described thus: Inhibition of Escherichia coli LepB using dabcyl-VEVGGTATA GFSPRGLE-EDANS and dabcyl-KLTGFTVKPVQAIA GYEILE-EDANS-OH as substrates preincubated for 10 mins followed by substrate addition by FRET assay. In short, it runs like this:
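FRET assay with recombinant E. coli LepB, final about 50 nM. Enzyme pre-incubated with inhibitor 10 min at 22 °C, then substrate added at 8 µM. Linear fluorescence increase from cleavage followed at 22 °C for 2 h. IC50 from non-linear regression of sigmoidal rate vs. inhibitor concentration curves.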

Data set [5] concerns Escherichia coli. Nature of the data set: Antibacterial activity against wild type Escherichia coli ATCC 25922 assessed as inhibition of bacterial growth measured after 16 to 20 hrs. The data set is classed as functional. The following applies: time 16-20 hrs. In short, it runs like this: as §2
Data set [6] relates to Escherichia coli. The data set can be described thus: Antibacterial activity against Escherichia coli harboring tolC efflux defective mutant assessed as inhibition of bacterial growth measured after 16 to 20 hrs. The following applies: time 16-20 hrs. In kind it is functional. In short, it runs like this: as §1
Data set [7] deals with Pseudomonas aeruginosa. The data set can be described thus: Antibacterial activity against wild type Pseudomonas aeruginosa PAO1 assessed as inhibition of bacterial growth measured after 16 to 20 hrs. The data set is classed as functional. The following applies: time 16-20 hrs. In short, it runs like this: as §2

pIC50: −log10 of the molar value. Values after ≈ are worked out from the molar mass of the structure shown. A value given as a limit tells only on which side of the number the result lay.

`CCCCCCc1ccc(-c2ccc(S(=O)(=NCCN)N3CCC[C@H]3C(=O)N[C@H](C(=O)N[C@@H](C)C(=O)NC(CC(N)=O)C(=O)N[C@@H](C)B3O[C@@H]4C[C@H]5C[C@H](C5(C)C)[C@]4(C)O3)[C@@H](C)O)cc2)cc1` (stereo not given in full): the MIC in the data set on Escherichia coli [1] was 8 µg/mL (≈ 8.43 µM); in the data set with Acinetobacter baumannii, 64 µg/mL (≈ 67.4 µM); with Staphylococcus aureus, less than 1 µg/mL; with Klebsiella pneumoniae it was greater than 64 µg/mL; with Pseudomonas aeruginosa [2] it was greater than 64 µg/mL; with Escherichia coli [5] it was 64 µg/mL (≈ 67.4 µM). The values for the MIC in the data set on Escherichia coli [6] and in the data set on Pseudomonas aeruginosa [7] were 16 µg/mL (≈ 16.9 µM) and greater than 64 µg/mL, respectively. For the same molecule, the pIC50 in the data set with HepG2 was 5.28; in data set [4], 6.88. Also, in [3], the hemolysis at 0.75 h worked out at 5.32%.

Take `CCCCCCCCCCCCS(=O)(=O)N1CCC[C@H]1C(=O)N[C@H](C(=O)N[C@@H](C)C(=O)NC(CC(N)=O)C(=O)N[C@@H](C)B1O[C@@H]2C[C@H]3C[C@H](C3(C)C)[C@]2(C)O1)[C@@H](C)O` (mixture of isomers): the minimal inhibitory concentration (MIC) in the data set with Escherichia coli [1] is 16 µg/mL; with Acinetobacter baumannii it was greater than 64 µg/mL; in the data set with Staphylococcus aureus it was less than 1 µg/mL; in the data set with Klebsiella pneumoniae, greater than 64 µg/mL; in the data set with Pseudomonas aeruginosa [2], 32 µg/mL; with Escherichia coli [5] it was greater than 64 µg/mL. Besides, the values for the MIC with Escherichia coli [6] and with Pseudomonas aeruginosa [7] were 8 µg/mL and greater than 64 µg/mL, respectively. Further, the negative logarithm of the IC50 (pIC50) was 5.92 in the data set with HepG2 and 7.25 in data set [4]. For the same molecule, in data set [3], the hemolysis at 0.75 h came out at 0.1%.

In the case of `CCCCCCc1ccc(-c2ccc([S@@](=N)(=O)N3CCC[C@H]3C(=O)N[C@H](C(=O)N[C@@H](C)C(=O)NC(CC(N)=O)C(=O)N[C@@H](C)B3O[C@@H]4C[C@H]5C[C@H](C5(C)C)[C@]4(C)O3)[C@@H](C)O)cc2)cc1` (mixture of isomers), the MIC in the data set with Escherichia coli [1] is 32 µg/mL; in the data set on Acinetobacter baumannii it was greater than 64 µg/mL; in the data set on Staphylococcus aureus it was 4 µg/mL; in the data set with Klebsiella pneumoniae it was greater than 64 µg/mL; in the data set with Pseudomonas aeruginosa [2], greater than 64 µg/mL; in the data set on Escherichia coli [5], greater than 64 µg/mL. Also, the MIC with Escherichia coli [6] was 4 µg/mL; in the data set on Pseudomonas aeruginosa [7] it was greater than 64 µg/mL. The values for the pIC50 (in the data set with HepG2; in [4]) were 5.52 and 5.95, respectively. Moreover, in data set [3], the hemolysis at 0.75 h is 0.35%.

As for `CCCCCCc1ccc(-c2ccc([S@](=N)(=O)N3CCC[C@H]3C(=O)N[C@H](C(=O)N[C@@H](C)C(=O)NC(CC(N)=O)C(=O)N[C@@H](C)B3O[C@@H]4C[C@H]5C[C@H](C5(C)C)[C@]4(C)O3)[C@@H](C)O)cc2)cc1` (mixture of isomers), the MIC is 8 µg/mL in the data set on Escherichia coli [1]; greater than 64 µg/mL in the data set on Acinetobacter baumannii; 4 µg/mL in the data set on Staphylococcus aureus; greater than 64 µg/mL in the data set with Klebsiella pneumoniae; greater than 64 µg/mL with Pseudomonas aeruginosa [2]; greater than 64 µg/mL in the data set with Escherichia coli [5]. The MIC in the data set with Escherichia coli [6] was 4 µg/mL; with Pseudomonas aeruginosa [7], greater than 64 µg/mL. For the same molecule, the pIC50 with HepG2 was 5.53; in [4] it was 5.97. Further, the hemolysis at 0.75 h in data set [3] turned out to be 2.15%.

In the case of `CCCCCCc1ccc(-c2ccc(S(=O)(=O)N3CCC[C@H]3C(=O)N[C@H](C(=O)N[C@@H](C)C(=O)NC(CC(N)=O)C(=O)N[C@@H](C)B3O[C@@H]4C[C@H]5C[C@H](C5(C)C)[C@]4(C)O3)[C@@H](C)O)cc2)cc1` (mixture of isomers), the minimum inhibitory concentration (MIC) in the data set on Escherichia coli [1], in the data set on Acinetobacter baumannii, in the data set with Staphylococcus aureus, in the data set on Klebsiella pneumoniae, with Pseudomonas aeruginosa [2] and with Escherichia coli [5] was greater than 64 µg/mL throughout. The MIC with Escherichia coli [6] and in the data set with Pseudomonas aeruginosa [7] was greater than 64 µg/mL each time. The pIC50 was 6.24 in the data set on HepG2 and 7.15 in data set [4]. Also, the hemolysis at 0.75 h in data set [3] stood at 14.5%.

A word on the MIC: it is the least concentration at which growth counts as inhibited. One may read the pIC50 as the negative decadic logarithm of the IC50, by convention in mol/L.
